In ChEMBL document CHEMBL1817625, “Synthesis of pheophorbide-a conjugates with anticancer drugs as potential cancer diagnostic and therapeutic agents” (Bioorg Med Chem, 2011):
Active and inactive are the calls of the source. The calls are words filed in the database; no cut-off is given here.

How the values were obtained:
HeLa [1] = assay: Cellular uptake in human HeLa cells at 10 uM after 48 hrs by confocal microscopic analysis; type: ADME, cell-based
Outline: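 HeLa cells were seeded in slide dishes in RPMI 1640 overnight. They were then exposed to 10 µM compound in complete medium for 48 h under 95% air/5% CO2 and washed three times with PBS. Confocal imaging used 440 nm excitation, collecting 575–600 nm emission (doxorubicin channel) and 655–755 nm emission (pheophorbide-a channel).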

AT84 = assay: Cytotoxicity against mouse AT84 cells assessed as inhibition of cell growth at 10 uM after 3 days by SRB assay; type: functional, cell-based
Outline: (§1)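 Cells were grown in RPMI 1640 with 10% FBS and antibiotic–antimycotic at 37 °C, 5% CO2, and trypsin/EDTA-detached. They were seeded at 50,000 cells/mL and exposed to 10 µM compound for 3 days. For SRB staining, cells were fixed cold for 1 h, stained 1 h at room temperature, washed with 1% acetic acid and solubilized in 10 mM Tris. A515 was read; means of four duplicates were expressed as % of solvent-treated control.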

U-87MG ATCC = assay: Cytotoxicity against human U87MG cells assessed as inhibition of cell growth at 10 uM after 3 days by SRB assay; type: functional, cell-based; outline: as §1
HeLa [2] = assay: Cytotoxicity against human HeLa cells assessed as inhibition of cell growth at 10 uM after 3 days by SRB assay; type: functional, cell-based
Outline: (§2)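 Cells were kept at 37 °C in 5% CO2, HeLa in DMEM and MCF7 in RPMI 1640, each with 10% FBS. They were seeded at 50,000 cells/mL in 96-well plates, exposed to 10 µM compound for 3 days, then fixed in the cold for 1 h. Staining was SRB for 1 h at room temperature with 1% acetic acid washes. Bound dye was released in 10 mM Tris and read at 515 nm. Values are means of four duplicated samples, as a percentage of solvent-treated control.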

MCF7 = assay: Cytotoxicity against human MCF7 cells assessed as inhibition of cell growth at 10 uM after 3 days by SRB assay; type: functional, cell-based; outline: as §2
YD-10B = assay: Cytotoxicity against human YD-10B cells assessed as inhibition of cell growth at 10 uM after 3 days by SRB assay; type: functional, cell-based
Outline: (§3)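 Cultures were kept in DMEM with 10% FBS and antibiotic–antimycotic at 37 °C, 5% CO2, and detached with trypsin/EDTA. Cells were plated at 50,000 cells/mL and treated with 10 µM compound for 3 days. SRB staining: 1 h cold fixation, 1 h room-temperature stain, 1% acetic acid washes, 10 mM Tris release. A515 was read; the mean of four duplicates was given as % of solvent-treated control.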

A549 = assay: Cytotoxicity against human A549 cells assessed as inhibition of cell growth at 10 uM after 3 days by SRB assay; type: functional, cell-based; outline: as §3
SK-OV-3 = assay: Cytotoxicity against human SKOV3 cells assessed as inhibition of cell growth at 10 uM after 3 days by SRB assay; type: functional, cell-based; outline: as §1
HepG2 = assay: Cytotoxicity against human HepG2 cells assessed as inhibition of cell growth at 10 uM after 3 days by SRB assay; type: functional, cell-based; outline: as §3
HCT-116 = assay: Cytotoxicity against human HCT116 cells assessed as inhibition of cell growth at 10 uM after 3 days by SRB assay; type: functional, cell-based; outline: as §1
KB = assay: Cytotoxicity against human KB cells assessed as inhibition of cell growth at 10 uM after 3 days by SRB assay; type: functional, cell-based; outline: as §1
PC-3 = assay: Cytotoxicity against human PC3 cells assessed as inhibition of cell growth at 10 uM after 3 days by SRB assay; type: functional, cell-based; outline: as §1

Structure (SMILES) | Drug uptake (HeLa [1]) | growth inhibition (GI) (AT84) | growth inhibition (GI) (U-87MG ATCC) | growth inhibition (GI) (HeLa [2]) | growth inhibition (GI) (MCF7) | growth inhibition (GI) (YD-10B) | growth inhibition (GI) (A549) | growth inhibition (GI) (SK-OV-3) | growth inhibition (GI) (HepG2) | growth inhibition (GI) (HCT-116) | growth inhibition (GI) (KB) | growth inhibition (GI) (PC-3)
C=Cc1c(C)c2cc3nc(c4c5[nH]c(cc6nc(cc1[nH]2)C(C)=C6CC)c(C)c5C(=O)[C@@H]4C(=O)OC)[C@@H](CCC(=O)N[C@@H]1C[C@@H](O[C@H]2C[C@](O)(C(=O)CO)Cc4c(O)c5c(c(O)c42)C(=O)c2c(OC)cccc2C5=O)O[C@H](C)[C@@H]1O)[C@@H]3C | Active | Active | Active | Active | Active |  |  |  |  |  |  | 
C=Cc1c(C)c2cc3nc(c4c5[nH]c(cc6nc(cc1[nH]2)C(C)=C6CC)c(C)c5C(=O)[C@@H]4C(=O)OC)[C@@H](CCC(=O)Nc1ccc(COC(=O)N[C@@H]2C[C@@H](O[C@H]4C[C@](O)(C(=O)CO)Cc5c(O)c6c(c(O)c54)C(=O)c4c(OC)cccc4C6=O)O[C@H](C)[C@@H]2O)cc1)[C@@H]3C | Active | Active | Active | Active | Active | Active | Active | Active | Active | Active | Active | Active
C=Cc1c(C)c2cc3nc(c4c5[nH]c(cc6nc(cc1[nH]2)C(C)=C6CC)c(C)c5C(=O)[C@@H]4C(=O)OC)[C@@H](CCC(=O)O)[C@@H]3C [PHEOPHORBIDE A] | Active |  |  |  |  |  |  |  |  |  |  | 
COc1cccc2c1C(=O)c1c(O)c3c(c(O)c1C2=O)C[C@@](O)(C(=O)CO)C[C@@H]3O[C@H]1C[C@H](N)[C@H](O)[C@H](C)O1 [DOXORUBICIN] | Active |  |  |  |  |  |  |  |  |  |  | 
C=Cc1c(C)c2cc3nc(c4c5[nH]c(cc6nc(cc1[nH]2)C(C)=C6CC)c(C)c5C(=O)[C@@H]4C(=O)OC)[C@@H](CCC(=O)O[C@@H](C(=O)O[C@H]1C[C@@]2(O)[C@@H](OC(=O)c4ccccc4)[C@@H]4[C@]5(OC(C)=O)CO[C@@H]5C[C@H](O)[C@@]4(C)C(=O)[C@H](OC(C)=O)C(=C1C)C2(C)C)[C@@H](NC(=O)c1ccccc1)c1ccccc1)[C@@H]3C |  |  |  | Active | Active | Active |  |  |  |  | Active | 
C=Cc1c(C)c2cc3nc(c4c5[nH]c(cc6nc(cc1[nH]2)C(C)=C6CC)c(C)c5C(=O)[C@@H]4C(=O)OC)[C@@H](CCC(=O)Oc1ccccc1/C=C/C(=O)N[C@@H]1C[C@@H](O[C@H]2C[C@](O)(C(=O)CO)Cc4c(O)c5c(c(O)c42)C(=O)c2c(OC)cccc2C5=O)O[C@H](C)[C@@H]1O)[C@@H]3C | Active | Active | Active | Active | Active | Active | Active | Active | Active | Active | Active | Active
